ChEMBL document CHEMBL1143597, “Thrombospondin-1 mimetic peptide inhibitors of angiogenesis and tumor growth: design, synthesis, and optimization of pharmacokinetics and biological activities” (J Med Chem, 2005)
Where a SMILES comes first, the peptide text is derived from it. [ ]: non-standard residue; d: D form. d(aIle) = CC[C@H](C)[C@@H](N)C(=O)O; Nva = CCC[C@H](N)C(=O)O; Sar = CNCC(=O)O

Experiments:
[1] = In vitro inhibitory concentration against HMVE cell migration was determined; assay type: functional, cell-based; conditions: Homo sapiens
How it was run: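 Primary HMVEC grown to 80-90% confluency, starved 18 h in EBM with 5% FCS, labelled with calcein AM 30 min at room temperature. Cells with or without compound (in D5W) are placed above a filter with VEGF (10 ng) below, then held 4 h at 37 °C, 5% CO2. Unmigrated cells are wiped off and fluorescence is read (485/530). % inhibition is taken versus the VEGF positive control.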

[2] = In vitro inhibitory concentration against HMVEC endothelial tube formation was determined; assay type: functional, Homo sapiens
[3] = In vitro inhibitory concentration against HMVEC endothelial tube formation was determined; […]; assay type: functional, Homo sapiens
[4] = In vitro inhibitory concentration against HMVEC endothelial tube formation was determined; 50 - 25 nM; assay type: functional, Homo sapiens
[5] = In vitro inhibitory concentration against HMVEC endothelial tube formation was determined; 0.25 - 0.10 nM; assay type: functional, Homo sapiens
[6] = Inhibitory concentration against TSP-1 binding towards HMVEC cell line migration; assay type: functional, cell-based; conditions: Homo sapiens
[7] = In vitro inhibitory concentration against HMVEC endothelial tube formation was determined; 200 - 100 nM; assay type: functional, Homo sapiens

Compound | IC50 [1] [nM] | also measured
CCNC(=O)[C@H](CCCN=C(N)N)NC(=O)[C@@H](NC(=O)[C@H](CCCN=C(N)N)NC(=O)[C@@H](NC(=O)[C@H](NC(=O)[C@@H](NC(=O)CNC(C)=O)C(C)C)[C@H](C)CC)[C@@H](C)O)[C@@H](C)CC | > 100 | 
CCC[C@H](NC(=O)[C@@H](NC(=O)[C@H](CCCN=C(N)N)NC(=O)[C@@H](NC(=O)[C@H](NC(=O)[C@@H](NC(=O)CNC(C)=O)C(C)C)[C@H](C)CC)[C@@H](C)O)[C@@H](C)CC)C(=O)NCC | 1.45 | 
CCC[C@H](NC(=O)[C@@H](NC(=O)[C@H](NC(=O)[C@@H](NC(=O)CNC(C)=O)C(C)C)[C@H](C)CC)[C@@H](C)O)C(=O)N[C@H](C(=O)N[C@@H](CCCN=C(N)N)C(=O)NCC)[C@@H](C)CC | 4.22 | 
CCC[C@H](NC(=O)[C@@H](NC(=O)[C@H](NC(=O)[C@@H](NC(=O)CNC(=O)CN(C)C(C)=O)C(C)C)[C@H](C)CC)[C@@H](C)O)C(=O)N[C@H](C(=O)N[C@@H](CCCN=C(N)N)C(=O)N1CCC[C@H]1C(=O)NC(C)C)[C@@H](C)CC | 29 | IC50 [2]: > 1000 nM
CCC[C@H](NC(=O)[C@@H](NC(=O)[C@H](NC(=O)[C@@H](NC(=O)CNC(=O)CN(C)C(=O)CCC(=O)O)C(C)C)[C@H](C)CC)[C@@H](C)O)C(=O)N[C@H](C(=O)N[C@@H](CCCN=C(N)N)C(=O)N1CCC[C@H]1C(=O)NCC)[C@@H](C)CC | 0.26 | IC50 [3]: 10 nM
CCC[C@H](NC(=O)[C@@H](NC(=O)[C@H](NC(=O)[C@@H](NC(=O)CNC(=O)CN(C)C(C)=O)C(C)C)[C@H](C)CC)[C@@H](C)O)C(=O)N[C@H](C(=O)N[C@@H](CCCN=C(N)N)C(=O)N1CCC[C@H]1C(=O)NCC)[C@@H](C)CC [ABT 510] (Ac-[Sar]GV[dI]T[Nva]IRP-NHEt) |  | IC50 [6]: 0.03 nM; IC50 [7]: 200 nM
CCC[C@H](NC(=O)[C@@H](NC(=O)[C@H](NC(=O)[C@@H](NC(=O)CNC(=O)CN(C)C(C)=O)C(C)C)[C@@H](C)CC)[C@@H](C)O)C(=O)N[C@H](C(=O)N[C@@H](CCCNC(=N)N)C(=O)N1CCC[C@H]1C(=O)NCC)[C@@H](C)CC [ABT-510] (Ac-[Sar]GV[d(aIle)]T[Nva]IRP-NHEt) |  | IC50 [6]: 0.89 nM; IC50 [3]: 10 nM

More lines, main results first:

IC50 [1] [nM] | Compound | also measured
0.07 | CCC[C@H](NC(=O)[C@@H](NC(=O)[C@H](NC(=O)[C@@H](NC(=O)CNC(C)=O)C(C)C)[C@H](C)CC)[C@@H](C)O)C(=O)N[C@H](C(=O)N[C@@H](CCCN=C(N)N)C(=O)N1CCC[C@H]1C(=O)NCC)[C@@H](C)CC | 
0.54 | CCC[C@@H](C(=O)N[C@H](C(=O)N[C@@H](CCCN=C(N)N)C(=O)N1CCC[C@H]1C(=O)NCC)[C@@H](C)CC)N(C)C(=O)[C@@H](NC(=O)[C@H](NC(=O)[C@@H](NC(=O)CNC(=O)CN(C)C(C)=O)C(C)C)[C@H](C)CC)[C@@H](C)O | IC50 [4]: 50 nM
0.45 | CCC[C@@H](C(=O)N[C@H](C(=O)N[C@@H](CCCN=C(N)N)C(=O)N1CCC[C@H]1C(=O)NCC)[C@@H](C)CC)N(C)C(=O)[C@@H](NC(=O)[C@H](NC(=O)[C@@H](NC(=O)CNC(=O)CN(C)C(=O)CCC(=O)O)C(C)C)[C@H](C)CC)[C@@H](C)O | IC50 [3]: 10 nM
0.06 | CCC[C@@H](C(=O)N[C@H](C(=O)N[C@@H](CCCN=C(N)N)C(=O)N1CCC[C@H]1C(=O)NC(C)C)[C@@H](C)CC)N(C)C(=O)[C@@H](NC(=O)[C@H](NC(=O)[C@@H](NC(=O)CNC(=O)CN(C)C(=O)CCC(=O)O)C(C)C)[C@H](C)CC)[C@@H](C)O | IC50 [5]: 0.25 nM
